Measured values published in ChEMBL document CHEMBL1148546, “3-Arylpiperazinylethyl-1H-pyrrolo[2,3-d]pyrimidine-2,4(3H,7H)-dione derivatives as novel, high-affinity and selective alpha(1)-adrenoceptor ligands” (Bioorg Med Chem Lett, 2006).

Legend:
[1] = molecular target: Alpha adrenergic receptor 1A and 1B (Rattus norvegicus) (UniProt P15823+P43140); test: Selectivity for ADRA1B over ADRA1A; assay type: protein assay
Summary of the method: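 Subtype selectivity is the antilog of the difference between the pKb values at α1A, α1B and α1D, measured in isolated rat prostatic vas deferens, spleen and thoracic aorta.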

Homo sapiens = organism: Homo sapiens; test: Selectivity for dopamine D1 over adrenergic alpha-1 receptor
Summary of the method: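 Selectivity is the ratio of Ki at 5-HT1A, D1 or D2 to Ki at α1. Ki values are means (±SD) of three separate experiments.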

[2] = molecular target: T1, Alpha-1D adrenergic receptor (Rattus norvegicus) (UniProt P23944); test: Antagonistic activity at ADRA1D in rat thoracic aorta; assay type: functional, tissue-based
T1 sequence (whole entry): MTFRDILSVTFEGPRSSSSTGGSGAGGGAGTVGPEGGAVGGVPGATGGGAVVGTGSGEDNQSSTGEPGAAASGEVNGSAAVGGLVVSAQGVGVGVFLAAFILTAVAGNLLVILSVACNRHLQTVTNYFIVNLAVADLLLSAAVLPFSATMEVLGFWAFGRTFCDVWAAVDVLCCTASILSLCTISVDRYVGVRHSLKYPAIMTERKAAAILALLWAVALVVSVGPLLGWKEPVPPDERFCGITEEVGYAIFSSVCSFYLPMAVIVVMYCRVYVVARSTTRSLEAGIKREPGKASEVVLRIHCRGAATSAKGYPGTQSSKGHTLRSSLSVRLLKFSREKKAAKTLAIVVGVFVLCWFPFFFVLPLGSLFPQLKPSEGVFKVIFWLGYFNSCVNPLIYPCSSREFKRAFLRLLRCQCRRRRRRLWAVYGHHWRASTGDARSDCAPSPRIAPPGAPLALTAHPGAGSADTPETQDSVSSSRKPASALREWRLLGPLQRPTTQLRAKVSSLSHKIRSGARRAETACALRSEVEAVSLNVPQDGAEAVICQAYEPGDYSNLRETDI
Summary of the method: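 Antagonism in isolated rat tissues: prostatic vas deferens (α1A), spleen (α1B), thoracic aorta (α1D). Each compound tested at a single concentration, and each concentration was investigated at least four times. pKb was calculated by the van Rossum method. pA2 was derived from Arunlakshana–Schild plots. WB4101 was used as the standard.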

[3] = molecular target: T2, 5-hydroxytryptamine receptor 1A (Homo sapiens, UniProt P08908); test: Binding affinity to 5HT1A
T2 sequence (P08908 whole entry): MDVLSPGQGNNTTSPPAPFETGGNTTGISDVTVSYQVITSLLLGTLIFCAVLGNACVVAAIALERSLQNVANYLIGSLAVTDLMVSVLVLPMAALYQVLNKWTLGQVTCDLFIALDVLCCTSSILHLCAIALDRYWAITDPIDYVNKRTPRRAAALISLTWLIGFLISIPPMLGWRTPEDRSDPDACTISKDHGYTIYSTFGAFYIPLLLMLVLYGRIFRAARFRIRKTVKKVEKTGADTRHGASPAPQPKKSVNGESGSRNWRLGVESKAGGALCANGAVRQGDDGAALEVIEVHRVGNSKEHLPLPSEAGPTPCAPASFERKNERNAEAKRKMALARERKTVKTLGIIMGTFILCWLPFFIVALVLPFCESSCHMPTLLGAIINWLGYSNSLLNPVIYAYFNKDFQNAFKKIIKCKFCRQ

Alpha adrenergic receptor 1A and 1B (Rattus norvegicus), sequence (P15823 whole entry, looked up): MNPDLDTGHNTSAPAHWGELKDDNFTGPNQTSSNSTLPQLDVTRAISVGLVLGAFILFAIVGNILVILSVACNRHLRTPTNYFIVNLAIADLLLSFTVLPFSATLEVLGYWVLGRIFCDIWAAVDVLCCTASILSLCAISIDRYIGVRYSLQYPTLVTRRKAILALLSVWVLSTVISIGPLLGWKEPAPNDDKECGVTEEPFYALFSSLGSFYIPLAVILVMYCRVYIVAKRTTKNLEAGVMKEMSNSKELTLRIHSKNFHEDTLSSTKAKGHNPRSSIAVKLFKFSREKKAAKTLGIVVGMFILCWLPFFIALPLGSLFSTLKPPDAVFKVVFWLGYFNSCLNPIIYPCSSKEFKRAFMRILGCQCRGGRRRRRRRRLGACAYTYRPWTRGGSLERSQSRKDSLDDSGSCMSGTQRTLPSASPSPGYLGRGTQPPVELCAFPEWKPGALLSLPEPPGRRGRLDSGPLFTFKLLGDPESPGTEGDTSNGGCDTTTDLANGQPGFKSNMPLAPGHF
Alpha adrenergic receptor 1A and 1B (Rattus norvegicus), sequence (P43140 whole entry, looked up): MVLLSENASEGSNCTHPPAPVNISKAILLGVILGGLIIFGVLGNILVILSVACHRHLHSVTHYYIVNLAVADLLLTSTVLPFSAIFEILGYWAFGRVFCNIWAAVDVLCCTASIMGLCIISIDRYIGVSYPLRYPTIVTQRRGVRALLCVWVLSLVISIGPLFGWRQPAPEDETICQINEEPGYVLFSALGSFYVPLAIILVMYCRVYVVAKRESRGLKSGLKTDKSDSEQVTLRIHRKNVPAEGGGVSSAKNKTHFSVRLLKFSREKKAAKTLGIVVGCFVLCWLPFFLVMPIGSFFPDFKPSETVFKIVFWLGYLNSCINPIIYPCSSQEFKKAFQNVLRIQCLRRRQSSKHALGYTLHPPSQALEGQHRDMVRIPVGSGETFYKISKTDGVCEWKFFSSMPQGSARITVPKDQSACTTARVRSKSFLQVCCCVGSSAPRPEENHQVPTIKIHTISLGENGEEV

Row | Ratio pKb [1] | Ratio Ki (Homo sapiens) | pKb [2] | Ki [3] [nM] | SMILES
1 | 2 | 206 | 7.66 | 1510 | O=c1[nH]c2[nH]c(-c3ccc(Cl)cc3)cc2c(=O)n1CCN1CCN(c2ccccc2Cl)CC1
2 | 4 | 17 | 7.69 | 1070 | COc1ccc(-c2cc3c(=O)n(CCN4CCN(c5ccccc5Cl)CC4)c(=O)[nH]c3[nH]2)cc1
3 | 2 | 33 | 7.78 | 1810 | Cc1ccc(-c2cc3c(=O)n(CCN4CCN(c5ccccc5Cl)CC4)c(=O)[nH]c3[nH]2)cc1

Row | SMILES | Ratio pKb [1] | Ratio Ki (Homo sapiens) | pKb [2] | Ki [3] [nM]
4 | Cc1ccc(-c2cc3[nH]c(=O)n(CCN4CCN(c5ccccc5Cl)CC4)c(=O)c3[nH]2)cc1 | 0.4 | > 500 | 6.44 | > 10000
